{"source": "ChEMBL document CHEMBL1138050", "about": "“Furan-2-ylmethylene thiazolidinediones as novel, potent, and selective inhibitors of phosphoinositide 3-kinase gamma” (J Med Chem, 2006)", "key": {"[1]": {"biological_target": "Dual specificity mitogen-activated protein kinase kinase 6 (Homo sapiens) (UniProt P52564)", "assay": "Residual activity at human MKK6 at 10 uM in presence of 10 uM ATP relative to control", "method_in_brief": "(§1)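 Single-concentration counter-screen across a panel of 80 Ser/Thr and Tyr protein kinases. Compound was tested at 10 µM with ATP at 10 µM. Activity remaining in each kinase is expressed relative to control.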"}, "[2]": {"biological_target": "Protein kinase C beta type (Homo sapiens) (UniProt P05771)", "assay": "Residual activity at human PKCbeta2 at 10 uM in presence of 10 uM ATP relative to control", "method_in_brief": "as §1"}, "[3]": {"biological_target": "Protein kinase C eta type (Homo sapiens) (UniProt P24723)", "sequence (P24723 whole entry)": "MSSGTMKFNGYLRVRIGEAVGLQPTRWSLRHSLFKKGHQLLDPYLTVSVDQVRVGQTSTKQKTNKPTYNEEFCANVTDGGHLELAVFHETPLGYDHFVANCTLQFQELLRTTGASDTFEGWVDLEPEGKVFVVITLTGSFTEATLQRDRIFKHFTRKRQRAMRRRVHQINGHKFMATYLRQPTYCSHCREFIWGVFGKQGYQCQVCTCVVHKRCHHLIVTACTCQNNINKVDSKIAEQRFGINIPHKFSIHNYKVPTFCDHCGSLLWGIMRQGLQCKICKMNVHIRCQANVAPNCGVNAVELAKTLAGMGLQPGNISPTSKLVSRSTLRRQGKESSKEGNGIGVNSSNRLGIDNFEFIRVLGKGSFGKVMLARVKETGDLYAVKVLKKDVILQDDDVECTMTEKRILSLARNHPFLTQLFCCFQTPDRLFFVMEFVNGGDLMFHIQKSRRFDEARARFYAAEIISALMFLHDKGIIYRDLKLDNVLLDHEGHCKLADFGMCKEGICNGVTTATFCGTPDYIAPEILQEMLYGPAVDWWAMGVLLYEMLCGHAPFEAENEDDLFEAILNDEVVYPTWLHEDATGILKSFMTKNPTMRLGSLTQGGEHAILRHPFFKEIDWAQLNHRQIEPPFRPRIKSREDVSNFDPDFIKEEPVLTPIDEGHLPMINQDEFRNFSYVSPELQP", "assay": "Residual activity at human PKCeta at 10 uM in presence of 10 uM ATP relative to control", "method_in_brief": "as §1"}, "[4]": {"biological_target": "Serine/threonine-protein kinase Chk2 (Homo sapiens) (UniProt O96017)", "sequence (O96017 whole entry)": "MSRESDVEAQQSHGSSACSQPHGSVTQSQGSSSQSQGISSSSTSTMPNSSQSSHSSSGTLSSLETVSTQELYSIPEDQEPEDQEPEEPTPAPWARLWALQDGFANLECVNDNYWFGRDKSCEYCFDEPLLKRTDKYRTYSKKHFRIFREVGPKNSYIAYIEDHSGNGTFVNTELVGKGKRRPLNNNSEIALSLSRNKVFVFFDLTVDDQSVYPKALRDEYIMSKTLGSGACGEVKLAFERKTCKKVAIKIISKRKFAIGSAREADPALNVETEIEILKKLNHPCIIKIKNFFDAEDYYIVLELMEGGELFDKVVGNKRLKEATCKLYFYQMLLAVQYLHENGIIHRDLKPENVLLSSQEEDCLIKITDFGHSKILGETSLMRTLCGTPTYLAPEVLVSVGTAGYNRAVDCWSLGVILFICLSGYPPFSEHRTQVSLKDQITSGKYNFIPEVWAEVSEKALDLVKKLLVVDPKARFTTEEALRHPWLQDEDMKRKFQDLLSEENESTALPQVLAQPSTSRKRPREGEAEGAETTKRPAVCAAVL", "assay": "Residual activity at human Chk2 at 10 uM in presence of 10 uM ATP relative to control", "method_in_brief": "(§2)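 Panel of Ser/Thr and Tyr protein kinases, each tested with 10 µM compound in the presence of 10 µM ATP; activity expressed relative to control.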"}, "[5]": {"biological_target": "Inhibitor of nuclear factor kappa-B kinase subunit alpha (Homo sapiens) (UniProt O15111)", "assay": "Residual activity at human IKKalpha at 10 uM in presence of 10 uM ATP relative to control", "method_in_brief": "as §2"}, "[6]": {"biological_target": "Mitogen-activated protein kinase 10 (Homo sapiens) (UniProt P53779)", "assay": "Residual activity at human JNK3 at 10 uM in presence of 10 uM ATP relative to control", "method_in_brief": "as §1"}, "[7]": {"biological_target": "Serine/threonine-protein kinase N2 (Homo sapiens) (UniProt Q16513)", "sequence (Q16513 whole entry, looked up)": "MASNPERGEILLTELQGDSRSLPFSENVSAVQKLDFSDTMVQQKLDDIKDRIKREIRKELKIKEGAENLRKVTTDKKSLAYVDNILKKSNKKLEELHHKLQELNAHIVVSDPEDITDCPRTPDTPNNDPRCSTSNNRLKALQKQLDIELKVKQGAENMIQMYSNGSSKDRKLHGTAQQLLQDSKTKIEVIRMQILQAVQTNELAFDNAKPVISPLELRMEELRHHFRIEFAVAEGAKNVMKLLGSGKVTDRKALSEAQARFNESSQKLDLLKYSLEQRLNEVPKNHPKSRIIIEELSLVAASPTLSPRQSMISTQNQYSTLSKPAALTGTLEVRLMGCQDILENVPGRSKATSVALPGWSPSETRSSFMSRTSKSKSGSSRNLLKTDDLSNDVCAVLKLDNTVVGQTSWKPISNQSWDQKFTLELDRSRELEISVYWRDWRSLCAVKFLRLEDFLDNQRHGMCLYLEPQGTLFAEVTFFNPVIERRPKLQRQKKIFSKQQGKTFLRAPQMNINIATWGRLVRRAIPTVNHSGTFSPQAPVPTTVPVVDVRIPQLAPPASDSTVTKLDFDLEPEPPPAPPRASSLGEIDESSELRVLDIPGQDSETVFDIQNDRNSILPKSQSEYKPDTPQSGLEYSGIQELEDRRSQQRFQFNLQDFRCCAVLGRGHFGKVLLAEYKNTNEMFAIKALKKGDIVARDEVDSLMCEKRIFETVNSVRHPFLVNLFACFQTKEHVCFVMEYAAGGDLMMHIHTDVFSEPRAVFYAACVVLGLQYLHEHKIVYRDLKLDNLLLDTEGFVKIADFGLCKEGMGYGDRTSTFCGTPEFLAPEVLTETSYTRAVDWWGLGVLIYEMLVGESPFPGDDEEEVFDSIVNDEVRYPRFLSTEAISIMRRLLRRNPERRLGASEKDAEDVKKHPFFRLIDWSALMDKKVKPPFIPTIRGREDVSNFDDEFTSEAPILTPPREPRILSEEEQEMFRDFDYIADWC", "assay": "Residual activity at human PRK2 at 10 uM in presence of 10 uM ATP relative to control", "method_in_brief": "as §1"}, "[8]": {"biological_target": "Rho-associated protein kinase 2 (Homo sapiens) (UniProt O75116)", "sequence (O75116 whole entry, looked up)": "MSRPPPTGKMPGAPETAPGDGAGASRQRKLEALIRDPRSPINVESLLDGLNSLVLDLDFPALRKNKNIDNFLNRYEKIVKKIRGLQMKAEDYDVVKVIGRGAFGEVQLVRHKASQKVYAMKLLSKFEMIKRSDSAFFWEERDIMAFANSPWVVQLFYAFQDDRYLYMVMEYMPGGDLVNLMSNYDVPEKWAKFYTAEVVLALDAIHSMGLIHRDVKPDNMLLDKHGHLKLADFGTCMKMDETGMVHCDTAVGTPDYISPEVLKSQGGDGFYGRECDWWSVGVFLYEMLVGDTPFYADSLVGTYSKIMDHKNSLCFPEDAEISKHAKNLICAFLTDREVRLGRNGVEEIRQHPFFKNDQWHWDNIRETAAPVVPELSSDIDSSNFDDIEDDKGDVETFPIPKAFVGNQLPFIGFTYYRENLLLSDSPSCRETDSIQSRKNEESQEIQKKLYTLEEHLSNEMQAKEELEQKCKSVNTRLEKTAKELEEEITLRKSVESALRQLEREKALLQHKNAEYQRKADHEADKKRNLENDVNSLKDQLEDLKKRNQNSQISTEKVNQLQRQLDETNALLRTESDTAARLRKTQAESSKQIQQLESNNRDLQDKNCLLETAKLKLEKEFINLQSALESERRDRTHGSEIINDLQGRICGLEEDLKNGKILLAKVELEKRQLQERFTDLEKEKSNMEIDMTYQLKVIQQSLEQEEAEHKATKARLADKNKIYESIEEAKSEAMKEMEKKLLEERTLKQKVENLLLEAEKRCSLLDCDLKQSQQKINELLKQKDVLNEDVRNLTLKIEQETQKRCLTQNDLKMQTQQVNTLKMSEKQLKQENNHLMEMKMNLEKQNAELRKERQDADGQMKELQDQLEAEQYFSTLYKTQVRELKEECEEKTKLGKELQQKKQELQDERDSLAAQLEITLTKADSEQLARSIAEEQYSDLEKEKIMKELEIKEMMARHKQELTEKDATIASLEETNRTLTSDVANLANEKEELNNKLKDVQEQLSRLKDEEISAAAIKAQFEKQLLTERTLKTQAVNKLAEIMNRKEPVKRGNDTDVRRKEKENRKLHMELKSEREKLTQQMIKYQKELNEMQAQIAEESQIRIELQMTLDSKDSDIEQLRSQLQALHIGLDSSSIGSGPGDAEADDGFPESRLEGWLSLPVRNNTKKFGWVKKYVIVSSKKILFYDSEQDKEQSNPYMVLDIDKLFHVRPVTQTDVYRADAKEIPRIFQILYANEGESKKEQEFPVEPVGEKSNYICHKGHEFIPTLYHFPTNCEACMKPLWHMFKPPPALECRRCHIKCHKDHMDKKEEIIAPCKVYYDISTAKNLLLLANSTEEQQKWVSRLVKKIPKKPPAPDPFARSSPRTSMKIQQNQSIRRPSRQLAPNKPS", "assay": "Residual activity at human ROCK2 at 10 uM in presence of 10 uM ATP relative to control", "method_in_brief": "as §1"}, "[9]": {"biological_target": "Ribosomal protein S6 kinase alpha-2 (Homo sapiens) (UniProt Q15349)", "sequence (Q15349 whole entry)": "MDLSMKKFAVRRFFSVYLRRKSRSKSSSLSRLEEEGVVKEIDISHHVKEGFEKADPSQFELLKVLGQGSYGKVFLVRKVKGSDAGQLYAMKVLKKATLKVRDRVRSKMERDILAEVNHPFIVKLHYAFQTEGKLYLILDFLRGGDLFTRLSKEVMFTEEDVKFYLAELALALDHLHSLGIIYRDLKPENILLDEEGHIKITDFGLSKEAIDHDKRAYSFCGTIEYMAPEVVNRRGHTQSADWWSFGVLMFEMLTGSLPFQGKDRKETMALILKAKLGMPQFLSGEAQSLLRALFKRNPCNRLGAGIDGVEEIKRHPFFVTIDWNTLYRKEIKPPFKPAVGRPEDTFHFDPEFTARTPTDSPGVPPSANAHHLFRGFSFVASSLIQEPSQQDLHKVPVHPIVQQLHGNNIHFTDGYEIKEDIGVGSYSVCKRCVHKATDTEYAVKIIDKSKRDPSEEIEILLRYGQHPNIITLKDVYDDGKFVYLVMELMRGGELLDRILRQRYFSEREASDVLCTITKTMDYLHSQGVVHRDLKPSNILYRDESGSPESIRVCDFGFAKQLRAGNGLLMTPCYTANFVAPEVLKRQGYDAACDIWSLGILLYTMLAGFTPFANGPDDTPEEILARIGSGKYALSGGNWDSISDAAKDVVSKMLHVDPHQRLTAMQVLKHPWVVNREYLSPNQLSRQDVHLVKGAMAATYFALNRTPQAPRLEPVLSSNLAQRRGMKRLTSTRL", "assay": "Residual activity at human Rsk2 at 10 uM in presence of 10 uM ATP relative to control", "method_in_brief": "as §1"}, "[10]": {"biological_target": "Ribosomal protein S6 kinase alpha-3 (Homo sapiens) (UniProt P51812)", "assay": "Residual activity at human Rsk3 at 10 uM in presence of 10 uM ATP relative to control", "method_in_brief": "as §1"}, "[11]": {"biological_target": "Tyrosine-protein kinase Yes (Homo sapiens) (UniProt P07947)", "assay": "Inhibition of human Yes at 10 uM in presence of 10 uM ATP relative to control", "parameters": "scale not given: the % may be the effect or the level left", "method_in_brief": "as §2"}, "Mus musculus": {"test_system": "Mus musculus", "assay": "Reduction of neutrophil recruitment in mouse at 10 mg/kg, po", "format": "functional", "parameters": "scale not given: the % may be the effect or the level left", "method_in_brief": "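Thioglycollate-induced peritonitis in mice. Compound given orally at 10 mg/kg; peritoneal neutrophil recruitment measured 4 h after thioglycollate injection, reported as percent reduction.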"}, "[12]": {"assay": "Metabolism in human microsome after 1 hr", "format": "ADME", "details": "microsomes, read-out: Activity"}, "Rattus norvegicus": {"organism": "Rattus norvegicus", "assay": "Residual activity at rat AMPK at 10 uM in presence of 10 uM ATP relative to control", "method_in_brief": "as §1"}, "[13]": {"biological_target": "Aurora kinase A (Homo sapiens) (UniProt O14965)", "assay": "Residual activity at human Aurora A at 10 uM in presence of 10 uM ATP relative to control", "method_in_brief": "as §2"}, "[14]": {"biological_target": "Cytoplasmic tyrosine-protein kinase BMX (Homo sapiens) (UniProt P51813)", "sequence (P51813 whole entry)": "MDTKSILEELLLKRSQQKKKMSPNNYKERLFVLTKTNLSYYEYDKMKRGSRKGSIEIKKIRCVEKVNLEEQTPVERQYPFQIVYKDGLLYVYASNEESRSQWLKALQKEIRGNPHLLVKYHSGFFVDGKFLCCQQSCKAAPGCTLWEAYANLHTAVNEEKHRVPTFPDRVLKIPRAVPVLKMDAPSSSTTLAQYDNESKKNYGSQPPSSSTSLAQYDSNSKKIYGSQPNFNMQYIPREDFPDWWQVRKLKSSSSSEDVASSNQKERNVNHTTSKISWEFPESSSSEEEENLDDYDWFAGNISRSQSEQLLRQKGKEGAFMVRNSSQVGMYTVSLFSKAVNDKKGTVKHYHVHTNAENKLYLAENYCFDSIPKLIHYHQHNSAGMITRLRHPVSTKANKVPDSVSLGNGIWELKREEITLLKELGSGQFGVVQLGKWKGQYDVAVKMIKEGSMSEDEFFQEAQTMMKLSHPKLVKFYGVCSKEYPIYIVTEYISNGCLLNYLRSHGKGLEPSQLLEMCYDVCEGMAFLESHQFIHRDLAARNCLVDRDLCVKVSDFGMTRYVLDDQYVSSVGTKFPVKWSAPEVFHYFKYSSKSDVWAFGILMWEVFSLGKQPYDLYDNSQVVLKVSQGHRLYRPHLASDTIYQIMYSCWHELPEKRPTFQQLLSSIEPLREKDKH", "assay": "Residual activity at human Bmx at 10 uM in presence of 10 uM ATP relative to control", "method_in_brief": "as §2"}, "[15]": {"biological_target": "Cyclin-dependent kinase 2/cyclin A (Homo sapiens) (UniProt P24941+P20248+P78396)", "assay": "Residual activity at human CDK2/CyclinA at 10 uM in presence of 10 uM ATP relative to control", "format": "protein-complex assay", "method_in_brief": "as §2"}}}
{"smiles": "O=C1NC(=O)/C(=C/c2ccc(-c3ccc(F)cc3O)o2)S1", "values": [{"measurement": "Activity", "setting": "[1]", "result": 105, "unit": "%"}, {"measurement": "Activity", "setting": "[2]", "result": 98, "unit": "%"}, {"measurement": "Activity", "setting": "[3]", "result": 91, "unit": "%"}, {"measurement": "Activity", "setting": "[4]", "result": 82, "unit": "%"}, {"measurement": "Activity", "setting": "[5]", "result": 82, "unit": "%"}, {"measurement": "Activity", "setting": "[6]", "result": 86, "unit": "%"}, {"measurement": "Activity", "setting": "[7]", "result": 95, "unit": "%"}, {"measurement": "Activity", "setting": "[8]", "result": 90, "unit": "%"}, {"measurement": "Activity", "setting": "[9]", "result": 86, "unit": "%"}, {"measurement": "Activity", "setting": "[10]", "result": 73, "unit": "%"}, {"measurement": "Activity", "setting": "[11]", "result": 99, "unit": "%"}, {"measurement": "Activity", "setting": "Mus musculus", "result": 35, "unit": "%"}, {"measurement": "metabolised at 1 h", "setting": "[12]", "result": 10, "unit": "%"}, {"measurement": "Activity", "setting": "Rattus norvegicus", "result": 90, "unit": "%"}, {"measurement": "Activity", "setting": "[13]", "result": 85, "unit": "%"}, {"measurement": "Activity", "setting": "[14]", "result": 102, "unit": "%"}, {"measurement": "Activity", "setting": "[15]", "result": 84, "unit": "%"}]}
